Laboratory results reported in ChEMBL document CHEMBL1629686, “Substrate selectivity and a novel role in inhibitor discrimination by residue 237 in the KPC-2 beta-lactamase” (Antimicrob Agents Chemother, 2010).
Values after ≈ are worked out from the molar mass of the structure shown.

Tests used:
Klebsiella pneumoniae [1] = experiment: Ratio of Kcat/Km for Klebsiella pneumoniae 1534 beta-lactamase KPC-2 T237A mutant by spectrophotometric analysis
In short: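 Purified KPC-2 variant enzymes (periplasmic lysate from E. coli, preparative isoelectric focusing). Hydrolysis followed by diode-array spectrophotometry in 10 mM PBS, pH 7.4, room temperature. Enzyme at 10 nM with substrate in molar excess for pseudo-first-order conditions. Vmax and Km came from a nonlinear least-squares Michaelis-Menten fit.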

Klebsiella pneumoniae [2] = experiment: Selectivity index, Ratio of Kcat/Km for Klebsiella pneumoniae 1534 beta-lactamase KPC-2 T237S mutant to ratio of Kcat/Km for Klebsiella pneumoniae 1534 beta-lactamase KPC-2 by spectrophotometric analysis
In short: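 Kinetics used purified enzymes in 10 mM PBS, pH 7.4, room temperature, with 10 nM enzyme and substrate in excess. Km and Vmax came from a Michaelis-Menten fit. kcat/Km of the variant was compared with wild type as ΔΔG = −RT ln of the kcat/Km ratio.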

Klebsiella pneumoniae [3] = experiment: Antimicrobial activity against Klebsiella pneumoniae 1534 expressing beta-lactamase KPC-2 by agar dilution method in presence of beta-lactamase inhibitor Tazobactam; type: functional
In short: (§1)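 LB agar dilution MIC following CLSI criteria, inoculated with a Steers replicator. Tested as piperacillin-tazobactam at a fixed 8:1 ratio.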

Escherichia coli [4] = experiment: Antimicrobial activity against Escherichia coli DH10B harboring plasmid pBR322-catI carrying beta-lactamase KPC-2 by agar dilution method in presence of beta-lactamase inhibitor Tazobactam; type: functional; settings: K-12 DH10B; in short: as §1
Escherichia coli [5] = experiment: Antimicrobial activity against Escherichia coli DH10B harboring beta-lactamase KPC-2 T237A mutant by agar dilution method in presence of beta-lactamase inhibitor Tazobactam; type: functional; settings: K-12 DH10B
In short: (§2)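 LB agar dilution MICs by CLSI criteria, inoculated with a Steers replicator. […] Strains were E. coli DH10B with or without pBC SK(+) carrying wild-type blaKPC-2 or a position 237 variant.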

Escherichia coli [6] = experiment: Antimicrobial activity against Escherichia coli DH10B harboring beta-lactamase KPC-2 T237I mutant by agar dilution method in presence of beta-lactamase inhibitor Tazobactam; type: functional; settings: K-12 DH10B; in short: as §2
Escherichia coli [7] = experiment: Antimicrobial activity against Escherichia coli DH10B harboring beta-lactamase KPC-2 T237M mutant by agar dilution method in presence of beta-lactamase inhibitor Tazobactam; type: functional; settings: K-12 DH10B; in short: as §2
Escherichia coli [8] = experiment: Antimicrobial activity against Escherichia coli DH10B harboring beta-lactamase KPC-2 T237V mutant by agar dilution method in presence of beta-lactamase inhibitor Tazobactam; type: functional; settings: K-12 DH10B; in short: as §2
Escherichia coli [9] = experiment: Antimicrobial activity against Escherichia coli DH10B harboring beta-lactamase KPC-2 T237F mutant by agar dilution method in presence of beta-lactamase inhibitor Tazobactam; type: functional; settings: K-12 DH10B; in short: as §2
Escherichia coli [10] = experiment: Antimicrobial activity against Escherichia coli DH10B harboring beta-lactamase KPC-2 T237C mutant by agar dilution method in presence of beta-lactamase inhibitor Tazobactam; type: functional; settings: K-12 DH10B; in short: as §2
Escherichia coli [11] = experiment: Antimicrobial activity against Escherichia coli DH10B harboring beta-lactamase KPC-2 T237D mutant by agar dilution method in presence of beta-lactamase inhibitor Tazobactam; type: functional; settings: K-12 DH10B; in short: as §2
Escherichia coli [12] = experiment: Antimicrobial activity against Escherichia coli DH10B harboring beta-lactamase KPC-2 T237K mutant by agar dilution method in presence of beta-lactamase inhibitor Tazobactam; type: functional; settings: K-12 DH10B; in short: as §2
Escherichia coli [13] = experiment: Antimicrobial activity against Escherichia coli DH10B harboring plasmid pBR322-catI carrying beta-lactamase KPC-2 by agar dilution method in presence of beta-lactamase inhibitor clavulanic acid; type: functional; settings: K-12 DH10B
Escherichia coli [14] = experiment: Antimicrobial activity against Escherichia coli DH10B harboring plasmid pBC SK(+) carrying wild type beta-lactamase KPC-2 by agar dilution method in presence of beta-lactamase inhibitor clavulanic acid; type: functional; settings: K-12 DH10B
In short: (§3)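 LB agar dilution MICs by CLSI criteria, applied with a Steers replicator. […] Hosts were E. coli DH10B carrying pBC SK(+) with wild-type blaKPC-2 or a position 237 variant.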

Escherichia coli [15] = experiment: Antimicrobial activity against Escherichia coli DH10B harboring plasmid pBC SK(+) carrying wild type beta-lactamase KPC-2 by agar dilution method in presence of beta-lactamase inhibitor Sulbactam; type: functional; settings: K-12 DH10B; in short: as §3
Escherichia coli [16] = experiment: Antimicrobial activity against Escherichia coli DH10B harboring beta-lactamase KPC-2 T237A mutant by agar dilution method in presence of beta-lactamase inhibitor Sulbactam; type: functional; settings: K-12 DH10B; in short: as §3
Escherichia coli [17] = experiment: Antimicrobial activity against Escherichia coli DH10B harboring beta-lactamase KPC-2 T237I mutant by agar dilution method in presence of beta-lactamase inhibitor clavulanic acid; type: functional; settings: K-12 DH10B; in short: as §3
Escherichia coli [18] = experiment: Antimicrobial activity against Escherichia coli DH10B harboring beta-lactamase KPC-2 T237M mutant by agar dilution method in presence of beta-lactamase inhibitor clavulanic acid; type: functional; settings: K-12 DH10B; in short: as §3
Escherichia coli [19] = experiment: Antimicrobial activity against Escherichia coli DH10B harboring beta-lactamase KPC-2 T237V mutant by agar dilution method in presence of beta-lactamase inhibitor Sulbactam; type: functional; settings: K-12 DH10B; in short: as §3
Escherichia coli [20] = experiment: Antimicrobial activity against Escherichia coli DH10B harboring beta-lactamase KPC-2 T237F mutant by agar dilution method in presence of beta-lactamase inhibitor Sulbactam; type: functional; settings: K-12 DH10B; in short: as §3
Escherichia coli [21] = experiment: Antimicrobial activity against Escherichia coli DH10B harboring beta-lactamase KPC-2 T237Y mutant by agar dilution method in presence of beta-lactamase inhibitor Sulbactam; type: functional; settings: K-12 DH10B; in short: as §3
Escherichia coli [22] = experiment: Antimicrobial activity against Escherichia coli DH10B harboring beta-lactamase KPC-2 T237N mutant by agar dilution method in presence of beta-lactamase inhibitor Sulbactam; type: functional; settings: K-12 DH10B; in short: as §3
Escherichia coli [23] = experiment: Antimicrobial activity against Escherichia coli DH10B harboring beta-lactamase KPC-2 T237P mutant by agar dilution method in presence of beta-lactamase inhibitor clavulanic acid; type: functional; settings: K-12 DH10B
In short: (§4)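 LB agar dilution MICs per CLSI criteria, inoculated with a Steers replicator. […] Strains: E. coli DH10B alone, DH10B carrying empty pBC SK(+), or DH10B carrying pBC SK(+)-blaKPC-2 position 237 variants made by site-saturation mutagenesis and confirmed by sequencing. Plasmid selection used 20 mg/liter chloramphenicol.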

Escherichia coli [24] = experiment: Antimicrobial activity against Escherichia coli DH10B harboring beta-lactamase KPC-2 T237D mutant by agar dilution method in presence of beta-lactamase inhibitor clavulanic acid; type: functional; settings: K-12 DH10B; in short: as §3
Escherichia coli [25] = experiment: Antimicrobial activity against Escherichia coli DH10B harboring beta-lactamase KPC-2 T237H mutant by agar dilution method in presence of beta-lactamase inhibitor clavulanic acid; type: functional; settings: K-12 DH10B; in short: as §3
Escherichia coli [26] = experiment: Antimicrobial activity against Escherichia coli DH10B harboring beta-lactamase KPC-2 T237H mutant by agar dilution method in presence of beta-lactamase inhibitor Sulbactam; type: functional; settings: K-12 DH10B; in short: as §3
Escherichia coli [27] = experiment: Antimicrobial activity against Escherichia coli DH10B harboring beta-lactamase KPC-2 T237K mutant by agar dilution method in presence of beta-lactamase inhibitor clavulanic acid; type: functional; settings: K-12 DH10B; in short: as §4
Escherichia coli [28] = experiment: Antimicrobial activity against Escherichia coli DH10B harboring beta-lactamase KPC-2 T237K mutant by agar dilution method in presence of beta-lactamase inhibitor Sulbactam; type: functional; settings: K-12 DH10B; in short: as §3
Escherichia coli [29] = experiment: Antimicrobial activity against Escherichia coli DH10B harboring beta-lactamase KPC-2 T237R mutant by agar dilution method in presence of beta-lactamase inhibitor Sulbactam; type: functional; settings: K-12 DH10B; in short: as §4
Escherichia coli [30] = experiment: Antimicrobial activity against Escherichia coli DH10B by agar dilution method in presence of beta-lactamase inhibitor Sulbactam; type: functional; settings: K-12 DH10B; in short: as §4
Escherichia coli [31] = experiment: Antimicrobial activity against Escherichia coli DH10B harboring plasmid […] by agar dilution method in presence of beta-lactamase inhibitor clavulanic acid; type: functional; settings: K-12 DH10B; in short: as §4
Klebsiella pneumoniae [32] = experiment: microbe, parasite or virus in culture; settings: 1534

In the case of `CCN1CCN(C(=O)N[C@@H](C(=O)N[C@@H]2C(=O)N3[C@@H]2SC(C)(C)[C@@H]3C(=O)O)c2ccccc2)C(=O)C1=O` [PIPERACILLIN], the kcat/Km (Klebsiella pneumoniae [1]) was 3.5e+06 M⁻¹ s⁻¹, the fold change (FC) (Klebsiella pneumoniae [2]) was 2.7 and the MIC (Klebsiella pneumoniae [3]) was 64 µg/mL. For the same molecule, the MIC (Escherichia coli [4]) was 64 µg/mL, the MIC (Escherichia coli [5]) was 4 µg/mL and the MIC (Escherichia coli [6]) was 1 µg/mL. For the same molecule, the MIC (Escherichia coli [7]) was 2 µg/mL, the MIC (Escherichia coli [8]) was 2 µg/mL and the MIC (Escherichia coli [9]) was 0.5 µg/mL. The MIC (Escherichia coli [10]) was 0.5 µg/mL, the MIC (Escherichia coli [11]) was 1 µg/mL and the MIC (Escherichia coli [12]) was 0.5 µg/mL.
`CC1(C)S[C@@H]2[C@H](NC(=O)[C@H](N)c3ccccc3)C(=O)N2[C@H]1C(=O)O` [AMPICILLIN] showed an MIC (Escherichia coli [13]) of 32 µg/mL, an MIC (Escherichia coli [14]) of 4 µg/mL and an MIC (Escherichia coli [15]) of 128 µg/mL. For the same molecule, the MIC (Escherichia coli [16]) was 64 µg/mL, the MIC (Escherichia coli [17]) was 8 µg/mL and the MIC (Escherichia coli [18]) was 8 µg/mL. The MIC (Escherichia coli [19]) was 32 µg/mL, the MIC (Escherichia coli [20]) was 8 µg/mL and the MIC (Escherichia coli [21]) was 8 µg/mL. For the same molecule, the MIC (Escherichia coli [22]) was 8 µg/mL, the MIC (Escherichia coli [23]) was 1 µg/mL and the MIC (Escherichia coli [24]) was 8 µg/mL. It also gave an MIC (Escherichia coli [25]) of 4 µg/mL, an MIC (Escherichia coli [26]) of 16 µg/mL and an MIC (Escherichia coli [27]) of 1 µg/mL. For the same molecule, the MIC (Escherichia coli [28]) was 4 µg/mL, the MIC (Escherichia coli [29]) was 1 µg/mL and the MIC (Escherichia coli [30]) was 1 µg/mL. It also gave an MIC (Escherichia coli [31]) of 1 µg/mL and an MIC (Klebsiella pneumoniae [32]) of 32 µg/mL (≈ 91.6 µM).
